From ChEMBL document CHEMBL2401617, “Synthesis and biological evaluation of some novel thiazole compounds as potential anti-inflammatory agents” (2013)
Converted amounts (≈) assume the structure as drawn.

Assays:
Type in all cases: functional
Serratia marcescens [1] = assay: Antibacterial activity against Serratia marcescens IMRU 70 assessed as growth inhibition after 24 hrs by Kirby-Bauer disc diffusion method relative to ampicillin; set-up: concentration or dose not given beside the values
Outline: (§1)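 Modified Kirby-Bauer disc diffusion on Mueller-Hinton agar spread with broth culture at about 10^8 cells/ml. Blank 8.0 mm paper discs were impregnated with test solution. Ampicillin discs at the same concentration and solvent served as positive control, and solvent discs as negative control. Plates were incubated at 35–37 °C, and inhibition-zone diameter (mm) was read at 24 h by caliper. % activity index = zone relative to ampicillin.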

Proteus mirabilis [2] = assay: Antibacterial activity against Proteus mirabilis NCTC 289 assessed as growth inhibition after 24 hrs by Kirby-Bauer disc diffusion method relative to ampicillin; set-up: concentration or dose not given beside the values; outline: as §1
Bacillus cereus [3] = assay: Antibacterial activity against Bacillus cereus NCTC 14579 assessed as growth inhibition after 24 hrs by Kirby-Bauer disc diffusion method relative to ampicillin; outline: as §1
Staphylococcus aureus [4] = assay: Antibacterial activity against Staphylococcus aureus NCTC 7447 assessed as growth inhibition after 24 hrs by Kirby-Bauer disc diffusion method relative to ampicillin; set-up: concentration or dose not given beside the values; outline: as §1
Rattus norvegicus [5] = assay: Antiinflammatory activity in albino Wistar rat assessed as inhibition of carrageenan-induced paw oedema at 50 mg/kg, po administered 1 hr prior to carrageenan challenge measured at 4 hrs by plethysmometeric analysis relative to control
Outline: (§2)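 Albino Wistar rats of either sex (130–150 g), 6 per group, fasted 12 h with water ad libitum. Test compounds were given orally at 50 mg/kg as DMSO solution; controls received 1 ml 20% v/v DMSO. One hour later, 0.1 ml 1% w/v carrageenan in 0.9% saline was injected into the left hind paw plantar region. Plethysmometer volume was read at 0 and 1–4 h. % inhibition = [1 − (Vt/Vc)] × 100.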

Rattus norvegicus [6] = assay: Antiinflammatory activity in albino Wistar rat assessed as inhibition of carrageenan-induced paw oedema at 50 mg/kg, po administered 1 hr prior to carrageenan challenge measured at 3 hrs by plethysmometeric analysis relative to control; outline: as §2
Rattus norvegicus [7] = assay: Antiinflammatory activity in albino Wistar rat assessed as inhibition of carrageenan-induced paw oedema at 50 mg/kg, po administered 1 hr prior to carrageenan challenge measured at 2 hrs by plethysmometeric analysis relative to control; outline: as §2
Rattus norvegicus [8] = assay: Antiinflammatory activity in albino Wistar rat assessed as inhibition of carrageenan-induced paw oedema at 50 mg/kg, po administered 1 hr prior to carrageenan challenge measured at 1 hr post carrageenan challenge by plethysmometeric analysis relative to control; outline: as §2
Serratia marcescens [9] = assay: Antibacterial activity against Serratia marcescens IMRU 70 assessed as growth inhibition after 24 hrs by Kirby-Bauer disc diffusion method; outline: as §1
Proteus mirabilis [10] = assay: Antibacterial activity against Proteus mirabilis NCTC 289 assessed as growth inhibition after 24 hrs by Kirby-Bauer disc diffusion method; outline: as §1
Bacillus cereus [11] = assay: Antibacterial activity against Bacillus cereus NCTC 14579 assessed as growth inhibition after 24 hrs by Kirby-Bauer disc diffusion method; outline: as §1
Staphylococcus aureus [12] = assay: Antibacterial activity against Staphylococcus aureus NCTC 7447 assessed as growth inhibition after 24 hrs by Kirby-Bauer disc diffusion method; outline: as §1
Staphylococcus aureus [13] = assay: Antibacterial activity against Staphylococcus aureus NCTC 7447 assessed as growth inhibition by disc diffusion method
Rattus norvegicus [14] = assay: Antiinflammatory activity in albino Wistar rat assessed as inhibition of carrageenan-induced paw oedema at 10 mg/kg, po administered 1 hr prior to carrageenan challenge measured at 4 hrs by plethysmometeric analysis relative to control
Outline: (§3)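 Albino Wistar rats of either sex (130–150 g), 6 per group, fasted 12 h with water ad libitum. Indomethacin 10 mg/kg was given orally in 1 ml 20% v/v DMSO; controls received vehicle. One hour later, 0.1 ml 1% w/v carrageenan in 0.9% saline was injected subplantar into the left hind paw. Paw volume was read by plethysmometer at 0 and 1–4 h. % inhibition = [1 − (Vt/Vc)] × 100.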

Rattus norvegicus [15] = assay: Antiinflammatory activity in albino Wistar rat assessed as inhibition of carrageenan-induced paw oedema at 10 mg/kg, po administered 1 hr prior to carrageenan challenge measured at 3 hrs by plethysmometeric analysis relative to control; outline: as §3
Rattus norvegicus [16] = assay: Antiinflammatory activity in albino Wistar rat assessed as inhibition of carrageenan-induced paw oedema at 10 mg/kg, po administered 1 hr prior to carrageenan challenge measured at 2 hrs by plethysmometeric analysis relative to control; outline: as §3
Rattus norvegicus [17] = assay: Antiinflammatory activity in albino Wistar rat assessed as inhibition of carrageenan-induced paw oedema at 10 mg/kg, po administered 1 hr prior to carrageenan challenge measured at 1 hr post carrageenan challenge by plethysmometeric analysis relative to control; outline: as §3

Nc1nc(-c2ccc(N3CCOCC3)cc2)cs1
Activity_index (Serratia marcescens [1]): 15.72%
Activity_index (Proteus mirabilis [2]): 9.52%
Activity_index (Bacillus cereus [3]): 17.39%
Activity_index (Staphylococcus aureus [4]): 20.83%
inhibition in vivo at 50 mg/kg (Rattus norvegicus [5]): 86.8%
inhibition in vivo at 50 mg/kg (Rattus norvegicus [6]): 75.3%
inhibition in vivo at 50 mg/kg (Rattus norvegicus [7]): 31.7%
inhibition in vivo at 50 mg/kg (Rattus norvegicus [8]): -17%
diameter of the inhibition zone (DIZ) (Serratia marcescens [9]): 3 mm
diameter of the inhibition zone (DIZ) (Proteus mirabilis [10]): 2 mm
diameter of the inhibition zone (DIZ) (Bacillus cereus [11]): 4 mm
diameter of the inhibition zone (DIZ) (Staphylococcus aureus [12]): 5 mm

C/C(=N\NC1=NCC(=O)S1)c1ccc(N2CCOCC2)cc1
Activity_index (Serratia marcescens [1]): 15.72%
Activity_index (Proteus mirabilis [2]): 9.52%
Activity_index (Bacillus cereus [3]): 16.67%
Activity_index (Staphylococcus aureus [4]): 20.83%
inhibition in vivo at 50 mg/kg (Rattus norvegicus [5]): 78.2%
inhibition in vivo at 50 mg/kg (Rattus norvegicus [6]): 63.4%
inhibition in vivo at 50 mg/kg (Rattus norvegicus [7]): 28.6%
inhibition in vivo at 50 mg/kg (Rattus norvegicus [8]): 29.5%
diameter of the inhibition zone (DIZ) (Serratia marcescens [9]): 3 mm
diameter of the inhibition zone (DIZ) (Proteus mirabilis [10]): 2 mm
diameter of the inhibition zone (DIZ) (Bacillus cereus [11]): 4 mm
diameter of the inhibition zone (DIZ) (Staphylococcus aureus [12]): 5 mm

C/C(=N\Nc1nc(-c2ccccc2)cs1)c1ccc(N2CCOCC2)cc1
Activity_index (Serratia marcescens [1]): 15.72%
Activity_index (Proteus mirabilis [2]): 14.28%
Activity_index (Bacillus cereus [3]): 17.39%
Activity_index (Staphylococcus aureus [4]): 16.67%
inhibition in vivo at 50 mg/kg (Rattus norvegicus [5]): 79.1%
inhibition in vivo at 50 mg/kg (Rattus norvegicus [6]): 62.2%
inhibition in vivo at 50 mg/kg (Rattus norvegicus [7]): 35%
inhibition in vivo at 50 mg/kg (Rattus norvegicus [8]): -1.6%
diameter of the inhibition zone (DIZ) (Serratia marcescens [9]): 2 mm
diameter of the inhibition zone (DIZ) (Proteus mirabilis [10]): 3 mm
diameter of the inhibition zone (DIZ) (Bacillus cereus [11]): 4 mm
diameter of the inhibition zone (DIZ) (Staphylococcus aureus [12]): 4 mm

C/C(=N\NC(=O)CC#N)c1ccc(N2CCOCC2)cc1
Activity_index (Serratia marcescens [1]): 15.72%
Activity_index (Proteus mirabilis [2]): 14.28%
Activity_index (Bacillus cereus [3]): 17.39%
Activity_index (Staphylococcus aureus [4]): 75%
MIC (Staphylococcus aureus [13]): 40 µg/mL (≈ 140 µM)
diameter of the inhibition zone (DIZ) (Serratia marcescens [9]): 2 mm
diameter of the inhibition zone (DIZ) (Proteus mirabilis [10]): 3 mm
diameter of the inhibition zone (DIZ) (Bacillus cereus [11]): 4 mm
diameter of the inhibition zone (DIZ) (Staphylococcus aureus [12]): 18 mm

C/C(=N/c1nc(-c2ccccc2)cs1)c1ccc(N2CCOCC2)cc1
Activity_index (Serratia marcescens [1]): 15.72%
Activity_index (Proteus mirabilis [2]): 14.28%
Activity_index (Bacillus cereus [3]): 17.39%
Activity_index (Staphylococcus aureus [4]): 20.83%
inhibition in vivo at 50 mg/kg (Rattus norvegicus [5]): 81.6%
inhibition in vivo at 50 mg/kg (Rattus norvegicus [6]): 59.8%
inhibition in vivo at 50 mg/kg (Rattus norvegicus [7]): 22.9%
inhibition in vivo at 50 mg/kg (Rattus norvegicus [8]): 27.2%
diameter of the inhibition zone (DIZ) (Serratia marcescens [9]): 2 mm
diameter of the inhibition zone (DIZ) (Proteus mirabilis [10]): 3 mm
diameter of the inhibition zone (DIZ) (Bacillus cereus [11]): 4 mm
diameter of the inhibition zone (DIZ) (Staphylococcus aureus [12]): 5 mm

C/C(=N\N=C1/N=C2OC(=O)C=C2S1)c1ccc(N2CCOCC2)cc1
Activity_index (Serratia marcescens [1]): 15.72%
Activity_index (Proteus mirabilis [2]): 9.52%
Activity_index (Bacillus cereus [3]): 17.39%
Activity_index (Staphylococcus aureus [4]): 20.83%
inhibition in vivo at 50 mg/kg (Rattus norvegicus [5]): 85%
inhibition in vivo at 50 mg/kg (Rattus norvegicus [6]): 75.7%
inhibition in vivo at 50 mg/kg (Rattus norvegicus [7]): 50.6%
inhibition in vivo at 50 mg/kg (Rattus norvegicus [8]): 23.3%
diameter of the inhibition zone (DIZ) (Serratia marcescens [9]): 3 mm
diameter of the inhibition zone (DIZ) (Proteus mirabilis [10]): 2 mm
diameter of the inhibition zone (DIZ) (Bacillus cereus [11]): 4 mm
diameter of the inhibition zone (DIZ) (Staphylococcus aureus [12]): 5 mm

C/C(=N\NC1=NC(=O)CS1)c1ccc(N2CCOCC2)cc1
Activity_index (Serratia marcescens [1]): 15.72%
Activity_index (Proteus mirabilis [2]): 14.28%
Activity_index (Bacillus cereus [3]): 17.39%
Activity_index (Staphylococcus aureus [4]): 16.67%
inhibition in vivo at 50 mg/kg (Rattus norvegicus [5]): 35.7%
inhibition in vivo at 50 mg/kg (Rattus norvegicus [6]): 29%
inhibition in vivo at 50 mg/kg (Rattus norvegicus [7]): -8%
inhibition in vivo at 50 mg/kg (Rattus norvegicus [8]): -58.6%
diameter of the inhibition zone (DIZ) (Serratia marcescens [9]): 3 mm
diameter of the inhibition zone (DIZ) (Proteus mirabilis [10]): 3 mm
diameter of the inhibition zone (DIZ) (Bacillus cereus [11]): 4 mm
diameter of the inhibition zone (DIZ) (Staphylococcus aureus [12]): 4 mm

C/C(=N\N=C(\N)S)c1ccc(N2CCOCC2)cc1
Activity_index (Serratia marcescens [1]): 15.72%
Activity_index (Proteus mirabilis [2]): 9.52%
Activity_index (Bacillus cereus [3]): 17.39%
Activity_index (Staphylococcus aureus [4]): 16.67%
inhibition in vivo at 50 mg/kg (Rattus norvegicus [5]): 83.6%
inhibition in vivo at 50 mg/kg (Rattus norvegicus [6]): 55.7%
inhibition in vivo at 50 mg/kg (Rattus norvegicus [7]): 23%
inhibition in vivo at 50 mg/kg (Rattus norvegicus [8]): -35%
diameter of the inhibition zone (DIZ) (Serratia marcescens [9]): 3 mm
diameter of the inhibition zone (DIZ) (Proteus mirabilis [10]): 2 mm
diameter of the inhibition zone (DIZ) (Bacillus cereus [11]): 4 mm
diameter of the inhibition zone (DIZ) (Staphylococcus aureus [12]): 4 mm

COc1ccc2c(c1)c(CC(=O)O)c(C)n2C(=O)c1ccc(Cl)cc1 [INDOMETHACIN]
inhibition in vivo at 10 mg/kg (Rattus norvegicus [14]): 91.3%
inhibition in vivo at 10 mg/kg (Rattus norvegicus [15]): 75.5%
inhibition in vivo at 10 mg/kg (Rattus norvegicus [16]): 45.1%
inhibition in vivo at 10 mg/kg (Rattus norvegicus [17]): 10.5%
